Our source for the Activity and inhibition values is ChEMBL document CHEMBL4619820, “Development of Novel AKR1C3 Inhibitors as New Potential Treatment for Castration-Resistant Prostate Cancer” (J Med Chem, 2020).

In series [1] the test system is CWR22R. As to the kind of experiment: Effect on AKR1C3 gene expression in human 22Rv1 cells at 10 uM incubated for 24 hrs by semiquantitative RT-PCR analysis. The series is classed as functional, cell-based.
In series [2] the test system is CWR22R. Nature of the series: Inhibition of pregnenolone-induced cell cell cycle changes in human 22Rv1 cells assessed as reduction in S phase accumulation at 10 uM pre-incubated for 2 hrs before pregnenolone stimulation for 24 hrs by propidium iodide staining based flow cytometry. It is filed as functional. The method, boiled down:
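Cell cycle in 22Rv1: 2 h pretreatment with or without 10 μM inhibitor, then 24 h with 20 nM pregnenolone; G0/G1, S and G2/M fractions determined by flow cytometry.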

Series [3] deals with T1, Aldo-keto reductase family 1 member C3 (Homo sapiens) (UniProt P42330).
T1 sequence (whole entry): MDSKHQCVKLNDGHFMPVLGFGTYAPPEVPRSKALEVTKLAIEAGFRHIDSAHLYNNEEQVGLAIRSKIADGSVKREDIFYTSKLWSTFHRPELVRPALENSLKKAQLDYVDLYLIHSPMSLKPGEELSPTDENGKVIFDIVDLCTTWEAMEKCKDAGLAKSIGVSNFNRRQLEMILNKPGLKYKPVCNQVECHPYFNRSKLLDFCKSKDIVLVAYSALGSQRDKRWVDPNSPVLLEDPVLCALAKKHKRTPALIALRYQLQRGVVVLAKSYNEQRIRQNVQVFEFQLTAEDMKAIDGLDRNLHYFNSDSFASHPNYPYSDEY
Nature of the series: Inhibition of AKR1C3 in human 22Rv1 cells assessed as potentiation of enzalutamide-induced apoptosis by measuring reduction in BCl2 level at 10 uM pre-incubated for 2 hrs before addition of pregnenolone for 24 hrs by Western blot analysis. The series is classed as cell-based. The conditions noted are these: CWR22R. The method in brief:
(§1)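 Apoptotic markers in 22Rv1: 2 h pretreatment with or without 10 μM inhibitor and/or 50 μM enzalutamide, then 24 h 20 nM pregnenolone; Bax/Bcl-2 ratio as percent of control; cleaved caspase-3 also by immunofluorescence with DAPI.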
On the technique in general: In western blotting, separated proteins are transferred to a membrane and probed.

Series [4] deals with T1, Aldo-keto reductase family 1 member C3 (Homo sapiens). Nature of the series: Inhibition of AKR1C3 in human 22Rv1 cells assessed as as reduction in finasteride-induced metabolism of 4AD into testosterone at 10 to 20 uM pre-incubated for 2 hrs in presence of finasteride before 4AD addition for 24 hrs by EIA. The series is classed as cell-based. The note with it: CWR22R. The method in brief:
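22Rv1 cells pretreated 2 h with or without 2 μM finasteride and/or inhibitor, then cultured 24 h with 100 nM 4AD; testosterone in cell extracts quantified by EIA and expressed as percent of finasteride-free control.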

The next series relates to PC-3. The note with it: Homo sapiens, at 10 µM.
Series [5] deals with T1, Aldo-keto reductase family 1 member C3 (Homo sapiens). As to the kind of experiment: Inhibition of AKR1C3 in human 22Rv1 cells assessed as potentiation of enzalutamide-induced apoptosis by measuring increase in DNA fragmentation at 10 uM pre-incubated for 2 hrs before addition of pregnenolone for 24 hrs by ethidium bromide staining based DNA agarose gel electrophores method. It is filed as cell-based. The conditions noted are these: CWR22R.

Series [6] has the same target. As to the kind of experiment: Inhibition of AKR1C3 in human 22Rv1 cells assessed as potentiation of abiraterone-induced apoptosis by measuring increase in DNA fragmentation at 10 uM pre-incubated for 2 hrs before addition of pregnenolone for 24 hrs by ethidium bromide staining based DNA agarose gel electrophores method. The series is classed as cell-based. The note with it: CWR22R.

The target is the same in series [7]. As to the kind of experiment: Inhibition of AKR1C3 in human 22Rv1 cells assessed as as reduction in TMPRSS2 mRNA expression at 10 to 20 uM pre-incubated for 2 hrs before pregnenolone stimulation for 24 hrs by RT-qPCR analysis. The series is classed as cell-based. The note with it: CWR22R. The method in brief:
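22Rv1 cells pretreated 2 h with test agents, then stimulated 24 h with 20 nM pregnenolone; AR, TMPRSS2 and PSA mRNA measured by RT-qPCR, given as ratio to pregnenolone-free control.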
(In qPCR the cycle at which signal appears reflects the starting amount.)

The target is the same in series [8]. Nature of the series: Inhibition of AKR1C3 in human 22Rv1 cells assessed as potentiation of enzalutamide-induced apoptosis by measuring increase in cleaved PARP level at 10 uM pre-incubated for 2 hrs before addition of pregnenolone for 24 hrs by Western blot analysis. The series is classed as cell-based. The conditions noted are these: CWR22R. The method, boiled down: as §1

The nature of series [9]: Toxicity in Balb/c nu/nu athymic mouse xenografted with human 22Rv1 cells assessed as effect on kidney histology at 50 mg/kg, ip dosed twice per week for 6 weeks by H and E staining dependent light microscopy based histopathological analysis. It is filed as organism-based, CWR22R. The note with it: in vivo, 1008 h. The method, boiled down:
(§2)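 Mice carrying 22Rv1 xenografts were dosed intraperitoneally, with vehicle controls n=15 and treated groups n=10. Tissue sections of kidney, liver and lung were stained with hematoxylin and eosin and examined by light microscopy at ×40 magnification for histopathological changes.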

Series [10] deals with CWR22R. As to the kind of experiment: Antitumor activity against human 22Rv1 cells xenografted in Balb/c nu/nu athymic mouse assessed as increase in necrotic region in tumor tissue at 50 mg/kg, ip dosed twice per week for 6 weeks by H and E staining dependent light microscopy based histopathological analysis. It is filed as functional, organism-based. The method in brief: (§3)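 Tumor tissue, plus liver, kidney and lung, from xenografted mice given ip 50 or 100 mg/kg; sections stained with hematoxylin and eosin and examined at ×40 for necrotic areas.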
Background: In xenograft studies the graft and the host belong to different species.

Series [11] concerns CWR22R. Nature of the series: Antitumor activity against human 22Rv1 cells xenografted in Balb/c nu/nu athymic mouse assessed as reduction in tumor volume at 50 mg/kg, ip dosed twice per week for 6 weeks. The series is classed as functional, organism-based. The method, boiled down:
(§4)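 22Rv1 xenograft mice dosed intraperitoneally with vehicle (control, n=15), 50 mg/kg (n=10) or 100 mg/kg (n=10); tumor size followed over time; body weights recorded.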

Series [12] in a line: Toxicity in Balb/c nu/nu athymic mouse xenografted with human 22Rv1 cells assessed as effect on body weight at 50 mg/kg, ip dosed twice per week for 6 weeks by H and E staining dependent light microscopy based histopathological analysis. The series is classed as organism-based, CWR22R. The note with it: in vivo, 1008 h. The method, boiled down: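 Mice carrying 22Rv1 xenografts received intraperitoneal injections. The vehicle control group had n=15 and each treated dose group had n=10. Average body weights were compared between treated and vehicle-control mice.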

Series [13] is described as follows: Toxicity in Balb/c nu/nu athymic mouse xenografted with human 22Rv1 cells assessed as effect on lung histology at 50 mg/kg, ip dosed twice per week for 6 weeks by H and E staining dependent light microscopy based histopathological analysis. The note with it: in vivo, 1008 h. The series is classed as organism-based, CWR22R. The method, boiled down: as §2
The nature of series [14]: Toxicity in Balb/c nu/nu athymic mouse xenografted with human 22Rv1 cells assessed as effect on liver histology at 50 mg/kg, ip dosed twice per week for 6 weeks by H and E staining dependent light microscopy based histopathological analysis. The conditions noted are these: in vivo, 1008 h. The series is classed as organism-based, CWR22R. The method in brief: as §2
Series [15] in a line: Toxicity in Balb/c nu/nu athymic mouse xenografted with human 22Rv1 cells assessed as effect on kidney histology at 100 mg/kg, ip dosed twice per week for 6 weeks by H and E staining dependent light microscopy based histopathological analysis. It is filed as organism-based, CWR22R. The note with it: in vivo, 1008 h. The method, boiled down:
as §2

Series [16] is described as follows: Toxicity in Balb/c nu/nu athymic mouse xenografted with human 22Rv1 cells assessed as effect on lung histology at 100 mg/kg, ip dosed twice per week for 6 weeks by H and E staining dependent light microscopy based histopathological analysis. It is filed as organism-based, CWR22R. The note with it: in vivo, 1008 h. The method, boiled down:
as §2

The nature of series [17]: Toxicity in Balb/c nu/nu athymic mouse xenografted with human 22Rv1 cells assessed as effect on liver histology at 100 mg/kg, ip dosed twice per week for 6 weeks by H and E staining dependent light microscopy based histopathological analysis. The series is classed as organism-based, CWR22R. The note with it: in vivo, 1008 h. The method, boiled down: as §2
In series [18] the test system is CWR22R. As to the kind of experiment: Antitumor activity against human 22Rv1 cells xenografted in Balb/c nu/nu athymic mouse assessed as increase in necrotic region in tumor tissue at 100 mg/kg, ip dosed twice per week for 6 weeks by H and E staining dependent light microscopy based histopathological analysis. It is filed as functional, organism-based. The method in brief:
as §3

For series [19], the system named is CWR22R. Nature of the series: Antitumor activity against human 22Rv1 cells xenografted in Balb/c nu/nu athymic mouse assessed as reduction in tumor volume at 100 mg/kg, ip dosed twice per week for 6 weeks. The series is classed as functional, organism-based. The method in brief:
as §4

Each structure is given as a SMILES string. Activity calls are given as the source filed them. No cut-off for these calls is given here.

For `N=c1oc2c(O)cccc2cc1C(=O)Nc1ccc(F)cc1`, the outcome in the series on CWR22R [1] was inactive. Moreover, the inhibition result (in the series with CWR22R [2]; in series [3]; in series [4]; with PC-3; in series [5]; in series [6]) was “Active” in each case. For the same molecule, the inhibition result in series [7] and in [8] was “Active” in each case.
`Cc1ccc(NC(=O)c2cc3cccc(O)c3oc2=N)cc1`: the outcome in the series with CWR22R [1] was inactive. In addition, the inhibition entry (in the series with CWR22R [2]; in [3]; in series [4]; in the series on PC-3; in series [5]; in series [6]) was “Active” each time. Further, the inhibition result in [7] and in series [8] was “Active” throughout. The Activity entry in series [9], in series [12], in [13] and in series [14] was “Non-Toxic” each time. Also, the result in the series on CWR22R [10] and in the series with CWR22R [11] was Active.
With `CCc1cccc(NC(=O)c2cc3cccc(O)c3oc2=N)c1`, the Activity entry in series [15], in series [16] and in series [17] was “Non-Toxic” each time. The outcome with CWR22R [18] and in the series with CWR22R [19] was Active.
